Laboratory results: ChEMBL document CHEMBL1833943, “Synthesis and structure-activity relationships of varied ether linker analogues of the antitubercular drug (6S)-2-nitro-6-{[4-(trifluoromethoxy)benzyl]oxy}-6,7-dihydro-5h-imidazo[2,1-b][1,3]oxazine (PA-824)” (J Med Chem, 2011)
Values after ≈ are worked out from the molar mass of the structure shown.

How the values were obtained:
[1] = test system: Mycobacterium tuberculosis; test: Antituberculosis activity against Mycobacterium tuberculosis H37Rv under aerobic conditions by microplate alamar blue assay; format: functional
[2] = test system: Mycobacterium tuberculosis; test: Antituberculosis activity against Mycobacterium tuberculosis H37Rv under anaerobic conditions by fluorescence based low-oxygen-recovery assay; format: functional
[3] = Aqueous solubility of the compound in water at pH 7 by HPLC analysis; format: physicochemical
Outline: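 Solubility measured in water at pH 7 and 20 °C, quantified by HPLC.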

## O=[N+]([O-])c1cn2c(n1)OC[C@@H](OCC#Cc1ccc(-c3ccc(C(F)(F)F)cc3)cc1)C2
[1]
  MIC: 0.22 µM (≈ 0.0975 µg/mL)
[2]
  MIC: 0.86 µM (≈ 0.381 µg/mL)

## O=[N+]([O-])c1cn2c(n1)OC[C@@H](Oc1ccc(C(F)(F)F)cn1)C2
[1]
  MIC: 2.9 µM (≈ 0.958 µg/mL)
[2]
  MIC: 16 µM (≈ 5.28 µg/mL)

## O=[N+]([O-])c1cn2c(n1)OC[C@@H](OCCCc1ccc(OCc3ccccc3)cc1)C2
[3]
  solubility: 3.8 µg/mL (≈ 9.28 µM)
[1]
  MIC: 0.5 µM (≈ 0.205 µg/mL)
[2]
  MIC: 3.7 µM (≈ 1.51 µg/mL)

## O=[N+]([O-])c1cn2c(n1)OC[C@@H](OCCOc1ccc(OCc3ccccc3)cc1)C2
[3]
  solubility: 1.7 µg/mL (≈ 4.13 µM)
[1]
  MIC: 0.085 µM (≈ 0.035 µg/mL)
[2]
  MIC: 5.5 µM (≈ 2.26 µg/mL)

## O=[N+]([O-])c1cn2c(n1)OC[C@@H](OCCCc1ccc(-c3ccc(F)cc3)cc1)C2
[1]
  MIC: 0.045 µM (≈ 0.0179 µg/mL)
[2]
  MIC: 0.92 µM (≈ 0.366 µg/mL)

## O=[N+]([O-])c1cn2c(n1)OC[C@@H](OCCCc1ccc(-c3ccc(C(F)(F)F)nc3)cc1)C2
[1]
  MIC: 0.07 µM (≈ 0.0314 µg/mL)
[2]
  MIC: 1.9 µM (≈ 0.852 µg/mL)

## O=[N+]([O-])c1cn2c(n1)OC[C@@H](OCCCc1ccc(-c3ccc(C(F)(F)F)cn3)cc1)C2
[1]
  MIC: 0.055 µM (≈ 0.0247 µg/mL)
[2]
  MIC: 3 µM (≈ 1.35 µg/mL)

## O=[N+]([O-])c1cn2c(n1)OC[C@@H](OCCOc1ccc(-c3ccc(F)cc3)cc1)C2
[1]
  MIC: 0.04 µM (≈ 0.016 µg/mL)
[2]
  MIC: 3.4 µM (≈ 1.36 µg/mL)

## O=[N+]([O-])c1cn2c(n1)OC[C@@H](OCCOc1ccc(-c3ccc(C(F)(F)F)cc3)cc1)C2
[1]
  MIC: 0.04 µM (≈ 0.018 µg/mL)
[2]
  MIC: 104 µM (≈ 46.7 µg/mL)

## O=[N+]([O-])c1cn2c(n1)OC[C@@H](OCCOc1ccc(-c3ccc(C(F)(F)F)nc3)cc1)C2
[1]
  MIC: 0.025 µM (≈ 0.0113 µg/mL)
[2]
  MIC: 4.1 µM (≈ 1.85 µg/mL)

## O=[N+]([O-])c1cn2c(n1)OC[C@@H](OCCOc1ccc(-c3ccc(F)cc3)cn1)C2
[1]
  MIC: 0.02 µM (≈ 0.00801 µg/mL)
[2]
  MIC: 2.4 µM (≈ 0.961 µg/mL)

## O=[N+]([O-])c1cn2c(n1)OC[C@@H](OCCOc1ccc(-c3ccc(C(F)(F)F)cc3)cn1)C2
[1]
  MIC: 0.02 µM (≈ 0.00901 µg/mL)
[2]
  MIC: 3 µM (≈ 1.35 µg/mL)

## O=[N+]([O-])c1cn2c(n1)OC[C@@H](OCCOc1ccc(-c3ccc(C(F)(F)F)nc3)cn1)C2
[1]
  MIC: 0.22 µM (≈ 0.0993 µg/mL)
[2]
  MIC: 10 µM (≈ 4.51 µg/mL)

## O=[N+]([O-])c1cn2c(n1)OC[C@@H](OCCOc1ncc(-c3ccc(F)cc3)cn1)C2
[1]
  MIC: 0.13 µM (≈ 0.0522 µg/mL)
[2]
  MIC: 13 µM (≈ 5.22 µg/mL)

## O=[N+]([O-])c1cn2c(n1)OC[C@@H](OCCOc1ncc(-c3ccc(C(F)(F)F)cc3)cn1)C2
[1]
  MIC: 0.12 µM (≈ 0.0542 µg/mL)
[2]
  MIC: 5.4 µM (≈ 2.44 µg/mL)

## O=[N+]([O-])c1cn2c(n1)OC[C@@H](OCCOc1ncc(-c3ccc(C(F)(F)F)nc3)cn1)C2
[1]
  MIC: 0.63 µM (≈ 0.285 µg/mL)
[2]
  MIC: 56 µM (≈ 25.3 µg/mL)

## O=[N+]([O-])c1cn2c(n1)OC[C@@H](OC/C=C/c1ccc(-c3ccc(F)cc3)cc1)C2
[1]
  MIC: 0.09 µM (≈ 0.0356 µg/mL)
[2]
  MIC: 3.1 µM (≈ 1.23 µg/mL)

## O=[N+]([O-])c1cn2c(n1)OC[C@@H](OC/C=C/c1ccc(-c3ccc(C(F)(F)F)cc3)cc1)C2
[1]
  MIC: 0.045 µM (≈ 0.02 µg/mL)
[2]
  MIC: 43 µM (≈ 19.2 µg/mL)

## O=[N+]([O-])c1cn2c(n1)OC[C@@H](OC/C=C/c1ccc(-c3ccc(C(F)(F)F)nc3)cc1)C2
[1]
  MIC: 0.02 µM (≈ 0.00893 µg/mL)
[2]
  MIC: 15 µM (≈ 6.7 µg/mL)

## O=[N+]([O-])c1cn2c(n1)OC[C@@H](OC/C=C/c1ccc(-c3ccc(OC(F)F)cc3)cc1)C2
[1]
  MIC: 0.08 µM (≈ 0.0355 µg/mL)
[2]
  MIC: 4.3 µM (≈ 1.91 µg/mL)

## O=[N+]([O-])c1cn2c(n1)OC[C@@H](OCC#Cc1ccc(-c3ccc(F)cc3)cc1)C2
[1]
  MIC: 0.035 µM (≈ 0.0138 µg/mL)
[2]
  MIC: 2.7 µM (≈ 1.06 µg/mL)

## O=[N+]([O-])c1cn2c(n1)OC[C@@H](OCC#Cc1ccc(-c3ccc(OC(F)F)cc3)cc1)C2
[1]
  MIC: 0.14 µM (≈ 0.0618 µg/mL)
[2]
  MIC: 1.8 µM (≈ 0.795 µg/mL)

## O=[N+]([O-])c1cn2c(n1)OC[C@@H](OCC#Cc1cccc(-c3ccc(F)cc3)c1)C2
[1]
  MIC: 0.04 µM (≈ 0.0157 µg/mL)
[2]
  MIC: 0.88 µM (≈ 0.346 µg/mL)

## O=[N+]([O-])c1cn2c(n1)OC[C@@H](OCC#Cc1cccc(-c3ccc(C(F)(F)F)cc3)c1)C2
[1]
  MIC: 0.27 µM (≈ 0.12 µg/mL)
[2]
  MIC: 1.3 µM (≈ 0.576 µg/mL)

## O=[N+]([O-])c1cn2c(n1)OC[C@@H](OCC#Cc1cccc(-c3ccc(C(F)(F)F)nc3)c1)C2
[1]
  MIC: 0.12 µM (≈ 0.0533 µg/mL)
[2]
  MIC: 0.96 µM (≈ 0.427 µg/mL)

## O=[N+]([O-])c1cn2c(n1)OC[C@@H](OCC#Cc1cccc(-c3ccc(OC(F)F)cc3)c1)C2
[1]
  MIC: 0.09 µM (≈ 0.0397 µg/mL)
[2]
  MIC: 1.4 µM (≈ 0.618 µg/mL)

## O=[N+]([O-])c1cn2c(n1)OC[C@@H](OCC#Cc1ccc(-c3ccc(F)cc3)cn1)C2
[1]
  MIC: 0.05 µM (≈ 0.0197 µg/mL)
[2]
  MIC: 0.85 µM (≈ 0.335 µg/mL)

## O=[N+]([O-])c1cn2c(n1)OC[C@@H](OCC#Cc1ccc(-c3ccc(C(F)(F)F)cc3)cn1)C2
[1]
  MIC: 0.02 µM (≈ 0.00889 µg/mL)
[2]
  MIC: 0.75 µM (≈ 0.333 µg/mL)

## O=[N+]([O-])c1cn2c(n1)OC[C@@H](OCC#Cc1ccc(-c3ccc(C(F)(F)F)nc3)cn1)C2
[1]
  MIC: 0.44 µM (≈ 0.196 µg/mL)
[2]
  MIC: 6.6 µM (≈ 2.94 µg/mL)

## O=[N+]([O-])c1cn2c(n1)OC[C@@H](OCC#Cc1ccc(-c3ccc(OC(F)F)cc3)cn1)C2
[1]
  MIC: 0.025 µM (≈ 0.0111 µg/mL)
[2]
  MIC: 0.44 µM (≈ 0.195 µg/mL)

## O=[N+]([O-])c1cn2c(n1)OC[C@@H](OCC#Cc1ccc(-c3ccc(F)cc3)nc1)C2
[1]
  MIC: 0.05 µM (≈ 0.0197 µg/mL)
[2]
  MIC: 1 µM (≈ 0.394 µg/mL)

## O=[N+]([O-])c1cn2c(n1)OC[C@@H](OCC#Cc1ccc(-c3ccc(C(F)(F)F)cc3)nc1)C2
[1]
  MIC: 0.07 µM (≈ 0.0311 µg/mL)
[2]
  MIC: 0.58 µM (≈ 0.258 µg/mL)

## O=[N+]([O-])c1cn2c(n1)OC[C@@H](OCC#Cc1ccc(-c3ccc(C(F)(F)F)nc3)nc1)C2
[1]
  MIC: 0.12 µM (≈ 0.0534 µg/mL)
[2]
  MIC: 3.7 µM (≈ 1.65 µg/mL)

## O=[N+]([O-])c1cn2c(n1)OC[C@@H](OCC#Cc1ccc(-c3ccc(OC(F)F)cc3)nc1)C2
[1]
  MIC: 0.08 µM (≈ 0.0354 µg/mL)
[2]
  MIC: 0.61 µM (≈ 0.27 µg/mL)
